A selection: hits, their analogues and other compounds. The true share with any hit is near 3.1%.
PolyA inh = blocks polyadenylation in yeast reporter cells | S. cerevisiae SKY197-pL101 polyadenylation reporter, beta-gal luminescence; efflux-impaired pdr1/pdr3 knockout yeast; score 100 = 6 SD above DMSO | activity score, % at 12 µM | hit rate 0.02% among 300,000;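 active = lowest replicate activity score at least 50, where 100 means six control SD above control mean; inconclusive = lowest score under 50 but half or more replicates reach 50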;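 also: yeast exposed to compound for 9 h at 30 °C; higher score means more reporter readthrough which indicates perturbed polyadenylation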
HIF act = HIF pathway transcriptional activation. hit rate 0.32% among 300,000. U2OS HRE-luciferase reporter, luminescence; normalized: DMSO 0%, desferrioxamine 100%. activation, % at 7.5 µM (by protocol);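 active = mean activation of at least 10% of the iron chelator positive control signal, with at least half of replicates also reaching 10%; inconclusive = mean and replicate majority disagree about reaching 10%; inactive = mean and most replicates under 10%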
T cruzi inh = T. cruzi replication inhibition; T. cruzi beta-gal in NIH3T3, luminescence, 90 h; inhibition, % (no concentration beside the values); hit rate 1.4% among 300,000;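 active = mean inhibition across valid replicates above about 55%, limit read from the data; inconclusive = mean below that limit but half or more replicates reach it; inactive = mean below it, under half of replicates reach it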;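 also: signal also drops with host cell toxicity which is not excluded here; 0% = plate median of DMSO wells and 100% = zero luminescence signal; higher percent means less beta-gal luminescence so fewer parasites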
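Assay system: NIH/3T3 fibroblasts plus reporter T. cruzi. Amount: NIH/3T3 cells, 5,000 per well. Buffer or medium: DMEM, 2% fetal bovine serum. Doses: compound pinned at 50 nL/well, DMSO. Schedule: ≥90 h infection period, 3 h prior cell attachment. Signal: luminescent β-galactosidase signal after 60 min lysis. Read-out: parasite load inhibition, %.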
Calb FLC = C. albicans growth modulation with fluconazole; C. albicans CaCi-2 (fluconazole-resistant clinical isolate) + fluconazole, Alamar Blue growth, 48 h; growth inhibition, % (no concentration beside the values); hit rate 0.57% among 300,000; AID 1979;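 active = growth inhibition above about 58% in most replicates, limit read from the data, passing the limit was not always enough; inconclusive = exactly half the replicates above a set limit; inactive = most replicates below a set limit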;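 also: all wells also contain fluconazole at 8 µg/ml as a sub-toxic cotreatment; 0% = median of DMSO wells and 100% = median of geldanamycin control wells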
CSC inhib = cancer stem cell inhibition; hit rate 1.1% among 300,000; cancer stem cell-like cells viability, luminescence; inhibition, % at 7.5 µM; in the data active = inhibition above about 75%; inconclusive = no clear call, values can overlap the other calls; tested in HMLE shEcad cells
Beta apoptosis = blocks beta cell apoptosis. INS-1E cytokine-induced death, ATP luminescence, 48 h; percent of positive-control rescue, neutral wells zero. protection from apoptosis, % (concentration not given with the values). hit rate 0.8% among 300,000;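 active = Every replicate reaches about 75%, or at least half do and their mean reaches it too, limit read from the data; inconclusive = At least half of replicates reach the limit but their mean does not; inactive = Under half of replicates reach the limit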;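 also: 0% = cytokine-treated negative control wells and 100% = positive control rescue; higher means more ATP so stronger rescue from cytokine killing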
Starred values were filed as active, the others as inactive.

What do the screens show for `O=C(O)c1cccc(N2CCCC2=O)c1`?
PolyA inh: 27.3; HIF act: 47.4*; T cruzi inh: -0.1; Calb FLC: -0.6; CSC inhib: -11.5; Beta apoptosis: -4.9

What do the screens show for `C/C(=N\NC(=O)Cc1ccccc1)c1cccnc1`?
PolyA inh: 5.9; HIF act: -0.1; T cruzi inh: 1.1; Calb FLC: -13.1; CSC inhib: -3.2; Beta apoptosis: -5.8

How did CCNC(=O)NC(=O)C(C)OC(=O)c1oc2ccccc2c1CSC1CCCCC1 (stereo unspecified) do in these assays?
PolyA inh: -3.9; HIF act: 0.2; T cruzi inh: 25.2; Calb FLC: -8.9; CSC inhib: 17.7; Beta apoptosis: 4.1

How did O=C(/C=C/c1ccccc1)Nn1c(-c2cccs2)nc2ccccc2c1=O do in these assays?
PolyA inh: -4.6; HIF act: -0.1; T cruzi inh: 17.7; Calb FLC: 94.8*; CSC inhib: 1.2; Beta apoptosis: -0.9

Results for C[C@H]1[C@H](C)CC[C@]2(C(=O)O)CC[C@]3(C)C(=CC[C@@H]4[C@@]5(C)C[C@@H](O)[C@H](O)C(C)(C)[C@@H]5CC[C@]43C)[C@H]12 ?
PolyA inh: 0.4; HIF act: 0.1; T cruzi inh: 16.8; Calb FLC: -0.4; CSC inhib: 94.7*; Beta apoptosis: 2.4

What do the screens show for `O=C(NCCc1c[nH]c2ccccc12)c1ccc(Br)o1`?
CSC inhib: -10.9; Beta apoptosis: -3.7

How did CC(C)(C)[C@@H]1CCC(=O)N(CC[C@H](Sc2ccccc2)c2ccccc2)CC1 do in these assays?
PolyA inh: 9.5; HIF act: -0.5; T cruzi inh: 39.0; Calb FLC: 0.0; CSC inhib: 104.4*; Beta apoptosis: 25.0

How did Cc1ccc(CNC(=O)CCC2CCCN(Cc3c(C)nn(C(C)C)c3C)C2)o1 (stereo unspecified) do in these assays?
PolyA inh: -4.0; HIF act: 0.1; T cruzi inh: 67.4*; Calb FLC: -0.3; CSC inhib: -7.4; Beta apoptosis: -5.9

How did Cc1ccc(-c2csc3ncnc(Sc4nnc(CN5CCCCCC5=O)o4)c23)cc1 do in these assays?
PolyA inh: 0.3; HIF act: 1.3; T cruzi inh: -65.9; Calb FLC: inconclusive; CSC inhib: 81.0*; Beta apoptosis: -1.3

Results for Cc1ccc(N(C(=O)c2snc(C(N)=O)c2N)C(C(=O)NCCC(C)C)c2ccco2)cc1 (stereo unspecified) ?
PolyA inh: 3.2; HIF act: -0.4; T cruzi inh: 55.9*; Calb FLC: 9.0; CSC inhib: -11.4; Beta apoptosis: -6.9

Results for N#Cc1c(-c2ccccc2)nc(SCc2ccc(Cl)cc2)[nH]c1=O ?
PolyA inh: -1.5; HIF act: -0.1; T cruzi inh: -19.6; Calb FLC: 29.3; CSC inhib: 104.3*; Beta apoptosis: -11.2

How did COCCNC(=S)N=Nc1c(O)[nH]c2ccc([N+](=O)[O-])cc12 do in these assays?
PolyA inh: -21.7; HIF act: -0.3; T cruzi inh: -14.7; Calb FLC: 21.7; CSC inhib: -0.1; Beta apoptosis: 1.2

What do the screens show for `Cc1c(CCOC(=O)C23CC4CC(CC(C)(C4)C2)C3)sc[n+]1Cc1ccccc1`?
PolyA inh: 5.1; HIF act: -0.8; T cruzi inh: inconclusive; Calb FLC: 100.7*; CSC inhib: 30.7; Beta apoptosis: 33.5

Results for COc1ccc(N(CCCN2C(=O)c3cccc4cccc(c34)C2=O)C(=O)c2cccnc2)cc1 ?
PolyA inh: -1.9; HIF act: -0.2; T cruzi inh: 67.9*; Calb FLC: -17.1; CSC inhib: -8.3

How did O=C(NC(=S)Nc1nc(-c2cccc([N+](=O)[O-])c2)cs1)c1cc(Cl)ccc1Cl do in these assays?
PolyA inh: -4.8; HIF act: -0.2; T cruzi inh: 16.1; Calb FLC: -10.0; CSC inhib: 43.3; Beta apoptosis: 0.8

Results for COc1ccc(/C=C/C(=O)NC(=S)N2CCSCC2)cc1 ?
PolyA inh: -7.5; HIF act: 0.4; T cruzi inh: 5.4; Calb FLC: 2.0; CSC inhib: -1.4; Beta apoptosis: -7.5

What do the screens show for `N#Cc1c(N)nc(SCc2ccncc2)c(C#N)c1-c1cccs1`?
PolyA inh: 11.4; HIF act: -0.7; T cruzi inh: 64.4*; Calb FLC: 30.0; CSC inhib: 0.7; Beta apoptosis: 6.5

What do the screens show for `c1ccc(-c2csc3ncnc(NCCCN4CCOCC4)c23)cc1`?
PolyA inh: 6.8; HIF act: 0.1; T cruzi inh: 7.5; Calb FLC: 0.5; CSC inhib: -16.4; Beta apoptosis: -13.2
